# According to ChEMBL document CHEMBL4346682 (Eur J Med Chem, 2019):
# Calls of active or inactive are those of the source. The calls are words filed in the database; no cut-off is given here.
# What was measured:
# [1] = system: HeLa; assay: Cell cycle arrest in human HeLa cells assessed as accumulation at G2/M phase at 0.08 uM measured after 24 hrs by DAPI staining based HCS analysis; format: functional
# [2] = system: HeLa; assay: Cell cycle arrest in human HeLa cells assessed as accumulation at G2/M phase at 2 uM measured after 24 hrs by DAPI staining based HCS analysis; format: functional
# [3] = system: HeLa; assay: Cell cycle arrest in human HeLa cells assessed as accumulation at G2/M phase at 0.4 uM measured after 24 hrs by DAPI staining based HCS analysis; format: functional
# [4] = system: HeLa; assay: Cell cycle arrest in human HeLa cells assessed as accumulation at G2/M phase at 0.016 uM measured after 24 hrs by DAPI staining based HCS analysis; format: functional
# [5] = system: L1210; assay: Antiproliferative activity against mouse L1210 cells measured after 96 hrs by Coulter counter method; format: functional, cell-based; conditions: L1210, 96 h
# In short: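 L1210 suspension cells seeded at 60,000 cells/well with a range of compound concentrations, grown 96 h, counted in a Coulter counter. IC50 is the concentration reducing proliferation by 50%, mean ± SD of three independent experiments.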
# [6] = system: HMEC-1; assay: Antiproliferative activity against human HMEC1 cells measured after 4 days by Coulter counter method; format: functional, cell-based; conditions: HMEC-1, 96 h
# [7] = target: Tubulin (Homo sapiens) (UniProt P68371+Q9H4B7+P0DPH7+P68366+Q13509+Q71U36+P04350+Q3ZCM7+P07437+P68363+Q9BQE3+Q6PEY2+Q13885+Q9BVA1+Q9BUF5); assay: Inhibition of human tubulin polymerization assessed as induction of tubulin polymerization destabilization at 30 uM by turbidimetric assay
# [8] = target: Tubulin (Bos taurus) (UniProt Q6B856+Q862L2+Q862F3); assay: Binding affinity to calf brain tubulin assessed as binding constant incubated for 30 mins in presence of R-PT by fluorescence based method
# In short: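 Competition assay with calf brain tubulin. A premixed 0.2 µM R-PT plus 0.2 µM tubulin sample was exposed to ligand at 0–70 µM in 10 mM sodium phosphate, 0.1 mM GTP, pH 7.0, incubated 30 min at 25 °C. Fluorescence read at 456 nm (excitation 374 nm). Kb fitted by competition analysis, mean of three experiments ± StdError.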
# [9] = system: CCRF-CEM; assay: Antiproliferative activity against human CEM cells measured after 96 hrs by Coulter counter method; format: functional, cell-based
# In short: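 CEM suspension cells seeded at 60,000 cells/well with a range of compound concentrations, grown 96 h, then counted. Medium is DMEM with 10% FBS, 0.01 M Hepes and 1 mM sodium pyruvate, 37 °C, 5% CO2.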
# [10] = system: HeLa; assay: Antiproliferative activity against human HeLa cells measured after 3 days by Coulter counter method; format: functional, cell-based; conditions: 72 h
# [11] = system: HMEC-1; assay: Vascular disrupting activity in human HMEC1 cells at 0.4 uM after 90 mins; format: functional, cell-based
# In short: (§1)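 HMEC-1 seeded at 60,000 cells/well on matrigel (10 mg/mL, gelled 30 min at 37 °C) in DMEM with 10% FCS. After 3 h at 37 °C, once tube-like networks formed, compound was added at 2, 0.4 or 0.08 µM. After 90 min, images taken at 100× and meshes, branching points and tube length quantified.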
# [12] = system: HMEC-1; assay: Vascular disrupting activity in human HMEC1 cells at 0.08 to 2 uM after 90 mins; format: functional, cell-based; in short: as §1
# [13] = system: HMEC-1; assay: Cell cycle arrest in human HMEC1 cells assessed as accumulation at G2/M phase at 0.08 uM measured after 24 hrs by propidium iodide based FACSCalibur flow cytometry; format: functional
# In short: (§2)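 HMEC-1 seeded at 125,000 cells/well in DMEM with 10% FBS and exposed to compound after 24 h. After another 24 h, DNA was stained with propidium iodide and analysed by flow cytometry within 3 h. Debris and clumps were gated out, and sub-G1, G1, S and G2/M fractions estimated with region markers.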
# [14] = system: HMEC-1; assay: Cell cycle arrest in human HMEC1 cells assessed as accumulation at G2/M phase at 0.4 uM measured after 24 hrs by propidium iodide based FACSCalibur flow cytometry; format: functional; in short: as §2
SMILES,Activity [1],Activity [2],Activity [3],Activity [4],IC50 [5] [nM],IC50 [6] [nM],Activity [7],Kb [8] [×10⁶ /M],IC50 [9] [nM],IC50 [10] [nM],Activity [11],Activity [12],Activity [13],Activity [14]
COc1cc2c(c(OC)c1OC)-c1ccc(OC)c(=O)cc1[C@@H](NC(C)=O)CC2,Active,Active,Active,Active,–,–,–,–,–,–,–,–,–,–
COc1ccc(/C=C\c2cc(OC)c(OC)c(OC)c2)cc1OP(=O)(O)O [FOSBRETABULIN DISODIUM],–,–,–,–,13,–,–,–,–,–,–,–,–,–
COc1cccc(Oc2ccccc2NC(C)=C2C(=O)CC(c3ccccc3)CC2=O)c1 (stereo unspecified),–,–,–,–,58,59,Active,15.7,41,93,–,–,–,–
CC(Nc1ccccc1Oc1ccccc1)=C1C(=O)CC(c2ccccc2)CC1=O (stereo unspecified),–,–,–,–,86,160,Active,6.46,170,79,–,–,–,–
COc1cc([C@@H]2c3cc4c(cc3[C@H](O)[C@H]3COC(=O)[C@H]23)OCO4)cc(OC)c1OC,–,–,–,–,–,–,Active,–,–,–,–,–,–,–
CC(Nc1ccccc1Oc1cccc(N)c1)=C1C(=O)CC(c2ccccc2)CC1=O (stereo unspecified),–,–,–,–,53,41,Active,5.56,42,82,–,–,–,–
CC(Nc1ccccc1Oc1cccc(F)c1)=C1C(=O)CC(c2ccccc2)CC1=O (stereo unspecified),–,–,–,–,330,360,–,–,170,550,–,–,–,–
COc1ccc(Oc2ccccc2NC(C)=C2C(=O)CC(c3ccccc3)CC2=O)cc1OC (stereo unspecified),–,–,–,–,65,140,Active,2.24,160,54,–,–,–,–
CC(Nc1ccccc1Oc1ccc(C(C)O)cc1)=C1C(=O)CC(c2ccccc2)CC1=O (stereo unspecified),–,–,–,–,58,140,Active,3.13,120,75,–,–,–,–
CC(Nc1ccccc1Oc1ccc(N)cc1)=C1C(=O)CC(c2ccccc2)CC1=O (stereo unspecified),Active,Active,Active,Active,40,47,Active,11.8,37,39,Active,Dose-dependent effect,Active,–
CC(=O)c1ccc(Oc2ccccc2NC(C)=C2C(=O)CC(c3ccccc3)CC2=O)cc1 (stereo unspecified),–,–,–,–,190,180,–,–,220,130,–,–,–,–
CC(Nc1ccccc1Oc1ccc(Cl)cc1)=C1C(=O)CC(c2ccccc2)CC1=O (stereo unspecified),–,–,–,–,250,260,–,–,190,500,–,–,–,–
CCOc1ccccc1NC(C)=C1C(=O)CC(c2ccccc2)CC1=O (stereo unspecified),–,–,–,–,190,100,Active,13,190,180,–,–,–,–
COc1cc(Oc2ccccc2NC(C)=C2C(=O)CC(c3ccccc3)CC2=O)ccc1N (stereo unspecified),Active,Active,Active,Active,26,29,Active,18.1,12,33,Active,Dose-dependent effect,–,Active
COc1ccc(Oc2ccccc2NC(C)=C2C(=O)CC(c3ccccc3)CC2=O)cc1 (stereo unspecified),–,–,–,–,140,83,Active,5.23,120,160,–,–,–,–
